SMILES strings stand for the structures. The source made the active and inactive calls. The calls are words filed in the database; no cut-off is given here.

Usually IC50 stands for the concentration at which inhibition is half-maximal. High values mean weaker potency, low ones greater potency.

One assay deals with Acetylcholinesterase (Electrophorus electricus, UniProt O42275). Kind of assay: Inhibition of electric eel AChE using […] as substrate after 10 mins by Ellman method. (Ellman's reagent forms a yellow product with free thiols.)
The target of the next assay is Cholinesterase (Equus caballus, UniProt P81908). Put plainly: Inhibition of equine serum BChE using butyrylthiocholine iodide as substrate after 10 mins by Ellman method.
The nature of assay [1]: Selectivity ratio of IC50 for equine serum BChE to IC50 for electric eel AChE. The procedure, abridged:
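Modified Ellman assay for both enzymes: electric eel AChE with ATCh, or equine serum BuChE with BTCh; DTNB; 0.1 M potassium phosphate pH 8. Compound preincubated 10 min before substrate, absorbance rise at 412 nm at 1-min intervals, 37 °C. Seven concentrations (10⁻³–10⁻⁹ M) run in triplicate. IC50 from log dose–response; ratio = IC50(BuChE)/IC50(AChE).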

Assay [2] deals with Acetylcholinesterase (Electrophorus electricus) (UniProt O42275). The following applies: at 0.12 to 0.17 µM.
The target is the same in assay [3]. Put plainly: Non-competitive inhibition of electric eel AChE using acetylcholine iodide as substrate at 0.10 to 0.14 uM by Lineweaver-Burk method.

Acetylcholinesterase, sequence (O42275 whole entry): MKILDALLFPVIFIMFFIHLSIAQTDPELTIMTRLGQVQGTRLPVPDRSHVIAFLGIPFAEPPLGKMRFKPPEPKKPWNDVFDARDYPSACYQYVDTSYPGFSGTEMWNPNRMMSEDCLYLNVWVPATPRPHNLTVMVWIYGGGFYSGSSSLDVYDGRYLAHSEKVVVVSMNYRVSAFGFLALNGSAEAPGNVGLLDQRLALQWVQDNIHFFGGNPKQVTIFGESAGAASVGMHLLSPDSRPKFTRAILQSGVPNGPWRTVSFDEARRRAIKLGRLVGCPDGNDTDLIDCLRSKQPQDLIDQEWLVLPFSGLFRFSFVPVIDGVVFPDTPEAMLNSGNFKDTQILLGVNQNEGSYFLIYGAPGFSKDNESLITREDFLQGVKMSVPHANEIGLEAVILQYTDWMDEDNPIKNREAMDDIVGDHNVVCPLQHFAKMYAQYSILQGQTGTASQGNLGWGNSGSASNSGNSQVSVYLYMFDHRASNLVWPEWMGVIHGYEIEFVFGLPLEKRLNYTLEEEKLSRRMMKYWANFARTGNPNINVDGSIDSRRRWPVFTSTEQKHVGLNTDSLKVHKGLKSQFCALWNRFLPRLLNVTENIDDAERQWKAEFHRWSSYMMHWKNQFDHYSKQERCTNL
Cholinesterase, sequence (P81908 whole entry): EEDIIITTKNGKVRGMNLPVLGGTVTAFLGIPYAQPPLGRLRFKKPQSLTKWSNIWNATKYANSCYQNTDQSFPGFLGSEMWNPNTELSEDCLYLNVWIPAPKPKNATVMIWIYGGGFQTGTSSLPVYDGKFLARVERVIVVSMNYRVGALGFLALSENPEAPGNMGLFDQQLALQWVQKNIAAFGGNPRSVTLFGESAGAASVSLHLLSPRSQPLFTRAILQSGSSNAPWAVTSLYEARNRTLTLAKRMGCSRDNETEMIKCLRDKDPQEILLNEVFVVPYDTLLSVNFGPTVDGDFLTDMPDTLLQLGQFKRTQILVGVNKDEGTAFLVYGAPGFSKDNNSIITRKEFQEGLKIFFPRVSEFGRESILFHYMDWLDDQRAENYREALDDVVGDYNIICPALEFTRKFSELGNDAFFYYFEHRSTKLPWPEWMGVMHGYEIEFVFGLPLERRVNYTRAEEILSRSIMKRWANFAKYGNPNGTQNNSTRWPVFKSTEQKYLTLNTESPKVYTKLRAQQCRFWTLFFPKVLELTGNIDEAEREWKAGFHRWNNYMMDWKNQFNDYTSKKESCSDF
Acetylcholinesterase (Electrophorus electricus), sequence (O42275 24-633 limits assumed): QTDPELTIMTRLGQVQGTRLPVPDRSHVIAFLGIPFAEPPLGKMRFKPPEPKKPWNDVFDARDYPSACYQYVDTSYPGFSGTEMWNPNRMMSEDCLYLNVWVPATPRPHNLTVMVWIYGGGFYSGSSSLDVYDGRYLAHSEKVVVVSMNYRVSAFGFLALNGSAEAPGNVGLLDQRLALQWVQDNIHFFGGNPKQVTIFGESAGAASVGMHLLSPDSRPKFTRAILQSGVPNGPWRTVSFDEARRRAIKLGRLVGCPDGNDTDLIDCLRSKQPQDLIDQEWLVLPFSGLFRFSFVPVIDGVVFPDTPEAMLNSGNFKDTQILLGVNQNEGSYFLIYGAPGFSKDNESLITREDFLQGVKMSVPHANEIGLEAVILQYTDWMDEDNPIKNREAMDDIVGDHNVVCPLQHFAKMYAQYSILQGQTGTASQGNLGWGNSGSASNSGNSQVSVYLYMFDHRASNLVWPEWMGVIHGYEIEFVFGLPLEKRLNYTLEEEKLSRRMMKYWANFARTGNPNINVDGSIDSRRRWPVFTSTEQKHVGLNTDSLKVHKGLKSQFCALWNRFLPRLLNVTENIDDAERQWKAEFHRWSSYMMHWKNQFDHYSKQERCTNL

For the compound `Cc1cc(-c2nnc(-c3ccc(O)cc3O)s2)ccc1[N+](=O)[O-]`, the figures for the IC50 against Acetylcholinesterase and against Cholinesterase were 20.9 µM and 148 µM, respectively. For the same compound, in assay [1], the Ratio IC50 was found to be 7.1.

For `Oc1ccc(-c2nnc(-c3ccccc3F)s2)c(O)c1`, the IC50 was 1.07 µM on Acetylcholinesterase and over 500 µM against Cholinesterase. The Ratio IC50 in assay [1] is over 467.

Regarding `COc1cc(-c2nnc(-c3ccc(O)cc3O)s2)ccc1O`, the IC50 was 19.2 µM against Acetylcholinesterase and 112 µM against Cholinesterase. The Ratio IC50 in assay [1] came to 5.9.

With `Cc1cccc(-c2nnc(-c3ccc(O)cc3O)s2)c1`, the IC50 against Acetylcholinesterase was determined as 0.16 µM; at Cholinesterase it was 17 µM. Also, in assay [1], the Ratio IC50 came out at 106. Further, in assay [2], the inhibition result is “Active”.

Consider `Oc1ccc(-c2nnc(-c3ccccc3Cl)s2)c(O)c1`, for which the figures for the IC50 against Acetylcholinesterase and against Cholinesterase were 1.55 µM and 196 µM, respectively. In assay [1], the Ratio IC50 came to 127.

Consider `O=[N+]([O-])c1ccccc1-c1nnc(-c2ccc(O)cc2O)s1`, for which the figures for the IC50 on Acetylcholinesterase and at Cholinesterase were 2.12 µM and 57.3 µM, respectively. Further, the Ratio IC50 in assay [1] is 27.

As to `COc1cc(-c2nnc(-c3ccc(O)cc3O)s2)cc(OC)c1OC`, the IC50 was 0.17 µM at Acetylcholinesterase and 196 µM on Cholinesterase. The Ratio IC50 in assay [1] was determined as 1150.

Turning to `Oc1ccc(-c2nnc(-c3ccc(O)c(O)c3)s2)c(O)c1`, the values for the IC50 against Acetylcholinesterase and at Cholinesterase were 0.19 µM and 2.16 µM, respectively. The Ratio IC50 in assay [1] was found to be 11.4.

`Oc1ccc(-c2nnc(-c3ccc(O)cc3O)s2)c(O)c1`: the IC50 against Acetylcholinesterase worked out at 1.89 µM; on Cholinesterase, 26.7 µM. The Ratio IC50 in assay [1] came to 14.2.

As for `Oc1ccc(-c2nnc(-c3ccc(C(F)(F)F)cc3)s2)c(O)c1`, the results for the IC50 on Acetylcholinesterase and against Cholinesterase were 0.09 µM and 26.5 µM, respectively. Also, in assay [1], the Ratio IC50 amounted to 294. The inhibition result in assay [3] was “Active”.

As to `Oc1ccc(-c2nnc(-c3cc(Cl)cc(Cl)c3)s2)c(O)c1`, the values for the IC50 on Acetylcholinesterase and on Cholinesterase were 45.3 µM and over 500 µM, respectively. In assay [1], the Ratio IC50 was over 11.1.

For `COc1cccc(-c2nnc(-c3ccc(O)cc3O)s2)c1`, the IC50 was determined as 1.87 µM at Acetylcholinesterase and 27.3 µM on Cholinesterase. For the same compound, the Ratio IC50 in assay [1] was 25.5.

Consider `Nc1cccc(-c2nnc(-c3ccc(O)cc3O)s2)c1`, for which the half-maximal inhibitory concentration (IC50) against Acetylcholinesterase was determined as 1.73 µM; against Cholinesterase it was 84.3 µM. Moreover, the Ratio IC50 in assay [1] was found to be 48.7.

As for `Oc1ccc(-c2nnc(-c3cc(Cl)ccc3Cl)s2)c(O)c1`, the IC50 against Acetylcholinesterase turned out to be 112 µM; on Cholinesterase, 19.1 µM. The Ratio IC50 in assay [1] came to 0.17.

For `CN(C)C(=O)Oc1cccc([N+](C)(C)C)c1` [NEOSTIGMINE BROMIDE], the IC50 on Acetylcholinesterase was 0.05 µM; against Cholinesterase it was 0.07 µM. In assay [1], the Ratio IC50 was found to be 1.4.

Turning to `COc1ccc(-c2nnc(-c3ccc(O)cc3O)s2)cc1OC`, the results for the IC50 on Acetylcholinesterase and against Cholinesterase were 19.3 µM and over 500 µM, respectively. Moreover, the Ratio IC50 in assay [1] was over 25.9.

For the compound `COc1ccc(-c2nnc(-c3ccc(O)cc3O)s2)cc1`, the IC50 at Acetylcholinesterase was determined as 2.18 µM; at Cholinesterase, 96.3 µM. In addition, the Ratio IC50 in assay [1] was 44.2.

Consider `Oc1ccc(-c2nnc(-c3ccccc3Br)s2)c(O)c1`, for which the IC50 at Acetylcholinesterase stood at 0.06 µM; against Cholinesterase it was 0.29 µM. For the same compound, in assay [1], the Ratio IC50 came out at 4.8.

On to `Oc1ccc(-c2nnc(-c3ccc(Cl)cc3Cl)s2)c(O)c1`, for which the IC50 against Acetylcholinesterase is 128 µM; against Cholinesterase, over 500 µM. The Ratio IC50 in assay [1] was over 3.9.

`COc1ccccc1-c1nnc(-c2ccc(O)cc2O)s1`: the IC50 against Acetylcholinesterase is 26.7 µM; against Cholinesterase it was 212 µM. Moreover, in assay [1], the Ratio IC50 was found to be 7.9.

In the case of `O=[N+]([O-])c1cccc(-c2nnc(-c3ccc(O)cc3O)s2)c1`, the IC50 turned out to be 0.67 µM on Acetylcholinesterase and 32.1 µM against Cholinesterase. Besides, the Ratio IC50 in assay [1] came to 47.9.

For the compound `COc1ccc(OC)c(-c2nnc(-c3ccc(O)cc3O)s2)c1`, the figures for the 50% inhibitory concentration (IC50) against Acetylcholinesterase and against Cholinesterase were 1.56 µM and 63.3 µM, respectively. In addition, the Ratio IC50 in assay [1] amounted to 40.5.

For the origin of these results see ChEMBL document CHEMBL2331284, “Synthesis and biological evaluation of 1,3,4-thiadiazole analogues as novel AChE and BuChE inhibitors” (Eur J Med Chem, 2013).
